Only some compounds are listed: those with a hit (about 1.4% of all), similar ones and a draw of the others.
Diaph act CS: diaphorase activation or chemical reduction counter-screen | activation factor at 20 µM | AID 1229 | Diaphorase/resazurin coupled assay, resorufin fluorescence, 16 min; hits give high values; 1 = vehicle wells, 0 = NADH-free wells | 190,000 tested, 0.005% active;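 active = diaphorase activity raised at least twofold by the compound at 20 µM; inactive = activation factor below 2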
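Material: purified diaphorase enzyme from Clostridium kluyveri / Medium: HEPES pH 7.4 buffer with MgCl2 and Tween 20 / Schedule: enzyme reaction of 16 min at room temperature / Measured by: resorufin fluorescence, excitation 544 nm, emission 590 nm / Evaluation: rise in resorufin formation, marking diaphorase activation or chemical reduction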
ATG4B inhibitor: blocks human ATG4B protease cleavage of LC3 substrate; Q9Y4P1; 340,000 tested, 0.51% active; AID 504462; ATG4B cleavage of LC3-PLA2, NBD-HPC fluorescence, 1 h; inhibition, % at 8.33 µM; in the data active = inhibition above about 40%
Target sequence (Q9Y4P1 whole entry, looked up): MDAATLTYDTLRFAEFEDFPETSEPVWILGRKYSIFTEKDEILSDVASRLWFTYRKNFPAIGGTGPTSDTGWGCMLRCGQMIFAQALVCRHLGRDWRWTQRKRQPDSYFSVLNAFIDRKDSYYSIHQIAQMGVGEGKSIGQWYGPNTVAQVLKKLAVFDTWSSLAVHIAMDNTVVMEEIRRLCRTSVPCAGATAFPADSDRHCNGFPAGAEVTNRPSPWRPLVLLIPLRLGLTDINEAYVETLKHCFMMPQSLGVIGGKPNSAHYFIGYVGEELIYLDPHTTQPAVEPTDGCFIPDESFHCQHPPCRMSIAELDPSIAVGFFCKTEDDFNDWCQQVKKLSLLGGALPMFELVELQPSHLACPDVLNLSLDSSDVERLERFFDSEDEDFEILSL
Diaphorase inh: counter-screen for diaphorase-based assays: diaphorase inhibitors and chemical oxidizers. inhibition, % at 20 µM. 190,000 tested, 0.69% active. AID 1217. diaphorase resazurin-to-resorufin fluorescence, NADH, 16 min; bacterial (C. kluyveri) enzyme, not human;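 active = primary screen inhibition at 20 µM above a set limit, cut at about 50% in these data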;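 also: plate controls were DMSO with full reaction for no effect and wells lacking NADH for full effect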
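Assay system: diaphorase enzyme from Clostridium kluyveri. Quantity: enzyme working solution with 0.14 U/mL diaphorase. Schedule: reaction incubation of 16 min at room temperature. Technique: resorufin fluorescence, excitation 544 nm, emission 590 nm. Controls: No-NADH positive control and DMSO neutral control.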
HKDC1 inh: blocks human hexokinase HKDC1 activity. Q2TB90. recombinant HKDC1, G6PDH/diaphorase resazurin coupled fluorescence. inhibition, % at 20 µM. 340,000 tested, 0.16% active;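 active = inhibition above about 35% when tested at 20 µM, limit read from the data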;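 also: plate controls were DMSO wells with enzyme for no effect and DMSO wells lacking enzyme for full effect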
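System: Recombinant HKDC1 hexokinase | Amount: HKDC1 at 5 µg/mL | Reagent: Glucose with 1 mM ATP | Doses: Single 20 µM dose | Incubation: Reaction time 90 min, room temperature, protected from light | Signal: Coupled resazurin fluorescence, excitation 525 nm, emission 613 nm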
CTSL1 counter: blocks F. hepatica cathepsin L1 in PFM18AAP counter-screen; recombinant F. hepatica cathepsin L1, Z-Leu-Arg-MCA fluorescence; inhibition, % at 5.96 µM; 300,000 tested, 0.49% active;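 active = inhibition above the mean of all tested compounds plus 3 SD, set per screening campaign, cut at about 17% in these data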;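 also: 0% = plate median of test compound wells and 100% = 1 µM Z-Phe-Ala-diazomethylketone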
HKDC1 act conf: HKDC1 (human) activation, single-dose confirmed; 740 tested, 14% active; AID 504708; shares compounds with HKDC1 inh; inhibition, % at 20 µM; recombinant HKDC1, G6PDH/diaphorase resazurin fluorescence; hits give low values;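 active = inhibition at or below a set negative limit, negative inhibition meaning the enzyme was activated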
The depositor's hits bear a star; x = not tested or not shown.

SMILES	Diaph act CS	ATG4B inhibitor	Diaphorase inh	HKDC1 inh	CTSL1 counter	HKDC1 act conf
Cc1cc(C)c2sc(N(CCN(C)C)C(=O)CCS(=O)(=O)c3ccccc3)nc2c1	x	-2.3	x	8.2	13.6	x
O=S(=O)(Nc1cc(Sc2ncn[nH]2)c(O)c2ccccc12)c1ccccc1	0.8	7.0	17.5	54.6*	x	48.4
Cc1onc(-c2ccccc2Cl)c1C(=O)N/N=C(\N)COc1ccc(Cl)cc1	0.9	4.2	10.0	-38.6	0.3	-31.8
O=C1C(Cl)=C(NCCc2ccccc2)C(=O)c2ccccc21	x	-1.6	x	53.0*	x	59.5
CCOc1ccc(CCNC(=O)c2ccc3c(=O)[nH]c4c(C(=O)NC(C)C)sc(=S)n4c3c2)cc1	x	-1.3	x	40.6*	1.2	26.1
COc1ccccc1N(CC(=O)N/N=C/c1c(O)ccc2ccccc12)S(C)(=O)=O	0.7	-40.9	30.8	-40.2	-1.0	-28.1
O=C1OC(c2ccc3ccccc3c2O)(c2ccc3ccccc3c2O)c2ccccc21	x	-2.5	x	36.0*	x	14.7
COc1ccc(NC(=O)CSc2nnc(-c3ccncc3)o2)c([N+](=O)[O-])c1	x	3.0	x	0.8	-1.1	x
Cc1cccc(-n2c3nc(=O)[nH]c(=O)c-3cc3cc([N+](=O)[O-])ccc32)c1	0.5	7.2	52.6*	41.8*	7.4	46.6
O=C(O)COc1ccc(/C=N/NC(=O)c2ccc(-c3csc(Nc4ccc(Cl)cc4)n3)cc2)cc1	x	-2.4	x	76.2*	x	24.2
CC(=NNC(=S)N1CCN(C2CCCCCC2)CC1)c1ccccn1	x	13.1	x	-42.4	x	-39.9*
Oc1ccccc1CC=NC1CCCCC1	x	9.7	x	1.4	x	x
Cn1cnnc1SC1c2cccc3cccc(c23)C1NS(=O)(=O)c1ccccc1 (stereo not given)	0.9	-10.7	8.5	-49.1	0.6	-64.0*
Cc1ccc2nc(SCC(=O)N3CCC(Cc4ccccc4)CC3)nc(=O)n2c1	x	-5.4	x	2.7	7.1	x
O=C1C(Cl)=C(NCc2cccnc2)C(=O)c2ccccc21	x	-4.2	x	-45.3	27.4*	-45.1*
O=[N+]([O-])c1ccccc1/C=C/C=N/n1c(-c2cc(-c3ccccc3)n[nH]2)n[nH]c1=S	x	9.2	x	-4.1	5.2	x
COc1ccc(C2/C(=C(/O)c3ccc4c(c3)CC(C)O4)C(=O)C(=O)N2CCN2CCOCC2)cc1OC (stereo not given)	x	-6.9	x	-3.6	x	x
COc1ccc(S(=O)(=O)Nc2ccccc2C(=O)NC(C)(C)C)cc1OC	0.9	-11.2	6.2	-9.5	-1.2	x
COc1ccc(C)cc1NC(=O)CN1C(=O)COc2ccc(S(=O)(=O)N3CCOCC3)cc21	x	-8.0	x	3.5	-2.4	x
N=C1N(/N=C/c2ccccc2)C(=Nc2ccccc2)C(=S)N1c1ccccc1	0.8	9.6	16.2	-49.5	0.6	-32.4
O=C(Cc1ccccc1)N/N=C/c1cc(Br)cc(Br)c1O	x	-5.7	x	-15.9	-8.4	x
CC(C)c1nc2oc3c(NCCO)ncnc3c2c2c1COC(C)(C)C2	x	-6.6	x	45.7*	1.4	66.2
COc1ccc(Oc2cc(C)nc(Cl)n2)nn1	1.2	-2.6	-15.1	-77.8	-0.9	-15.2
CC(=O)NC(=S)c1c(N)n(Cc2ccccc2)c(=O)n(C)c1=O	0.6	x	42.0	x	-3.6	x
Cc1cc(C)n2nc(SCc3nnc(SCc4ccccc4C)s3)nc2n1	0.5	2.8	49.5	52.6*	-2.1	69.2
COc1ccc(N2C3=C(CC4=C2CCCC4=O)C(=O)CCC3)cc1	0.4	-6.4	64.4*	33.5	0.7	47.1
CN(C(=O)Nc1ccccc1)C1CCS(=O)(=O)C1 (stereo not given)	0.9	6.0	8.3	-1.3	-0.8	x
NS(=O)(=O)c1ccc(CNC(=O)c2cc(-c3cccnc3)nc3ccc(Br)cc23)cc1	x	-11.3	x	0.0	0.6	x

Compound activity deposited in PubChem by several laboratories.
